In ChEMBL document CHEMBL3351665, “Synthesis and evaluation of benzimidazole carbamates bearing indole moieties for antiproliferative and antitubulin activities” (Eur J Med Chem, 2014) one finds IC50, Activity and inhibition data, which are given here for 25 compounds.

Active and inactive are the calls of the source. The rule behind the calls is not given here.

Assay [1] can be described thus: Growth inhibition of human SGC7901 cells after 72 hrs by MTT assay. The conditions noted are these: SGC-7901, 72 h. It counts as functional, cell-based. The procedure, abridged:
(§1)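 Cells grown in RPMI-1640 with 10% FBS, penicillin/streptomycin, 37 °C, 5% CO2; seeded 1-3 × 10^4/well, treated 24 h later in triplicate wells for 72 h. MTT (5 mg/mL) added in fresh medium for 4 h, formazan dissolved in DMSO, OD490 read; IC50 = concentration reducing absorbance by 50% versus vehicle-treated wells; triplicate experiments.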
A general note: Formazan colour is commonly taken as a measure of viable cells.

The test system of the next assay is A549. In words: Growth inhibition of human A549 cells after 72 hrs by MTT assay. Type of assay: functional, cell-based. The conditions noted are these: A549, 72 h. In a few lines: as §1
Assay [2] in a line: Growth inhibition of human HT1080 cells after 72 hrs by MTT assay. Type of assay: functional, cell-based. The conditions noted are these: HT-1080, 72 h. In a few lines:
as §1

The target in assay [3] is T1, Tubulin (Homo sapiens) (UniProt P68371+Q9H4B7+P0DPH7+P68366+Q13509+Q71U36+P04350+Q3ZCM7+P07437+P68363+Q9BQE3+Q6PEY2+Q13885+Q9BVA1+Q9BUF5). In words: Induction of distortions in tubulin assembly in human SGC7901 cells assessed as abnormal mitotic spindle formation at 2 fold IC50 level incubated for 48 hrs by immunofluorescence staining based fluorescence microscopy. It counts as cell-based. The conditions noted are these: SGC-7901. The procedure, abridged: (§2)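 Fixed in 4% formaldehyde/PBS 30 min at -20 °C, permeabilised with 0.1% Triton X-100, blocked in 5% BSA. Stained with α-tubulin primary (1:100, overnight 4 °C) and FITC anti-mouse secondary (1:1000, 3 h 37 °C), DAPI nuclei; fluorescence microscopy.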

The target of assay [4] is T1, Tubulin (Homo sapiens). As to the kind of experiment: Induction of distortions in tubulin assembly in human HT1080 cells assessed as abnormal mitotic spindle formation at 2 fold IC50 level incubated for 48 hrs by immunofluorescence staining based fluorescence microscopy. It counts as cell-based. The conditions noted are these: HT-1080. In a few lines: as §2
The target in another assay is Tubulin (Bos taurus) (UniProt Q6B856+Q862L2+Q862F3). In words: (§3) Inhibition of bovine brain tubulin polymerization incubated for 90 mins by fluorescence-based assay. The procedure, abridged: (§4)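 Fluorescence kit assay with purified bovine tubulin resuspended in ice-cold G-PEM (80 mM PIPES, 2 mM MgCl2, 0.5 mM EGTA, 1 mM GTP, 20% glycerol) and added to drug or DMSO vehicle. Reaction started by warming from 4 °C to 37 °C.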

For the next assay, the target named is Tubulin (Bos taurus, UniProt Q6B856+Q862L2+Q862F3). Described as §3. The procedure, abridged: as §4

For orientation: IC50 means the concentration needed to halve the response being measured. A lower IC50 goes with higher potency.

In the case of `COC(=O)Nc1nc2cc([Se]c3c[nH]c4ccc(Br)cc34)ccc2[nH]1`, the IC50 amounted to 2.15 µM in assay [1], 2.21 µM with A549 and 2.75 µM in assay [2].

On to `COC(=O)Nc1nc2cc(S(=O)(=O)c3c[nH]c4ccc(Br)cc34)ccc2[nH]1`, for which the figures for the IC50 (in assay [1]; in the assay on A549; in assay [2]) were 7.44 µM, 7.42 µM and 3.18 µM, respectively.

As for `COC(=O)Nc1nc2cc([S+]([O-])c3c[nH]c4ccc(C#N)cc34)ccc2[nH]1` (stereo not drawn), the IC50 is more than 10 µM in assay [1], more than 10 µM in the assay with A549 and 9.43 µM in assay [2].

Regarding `COC(=O)Nc1nc2cc(Sc3c(C)[nH]c4ccccc34)ccc2[nH]1`, the IC50 in assay [1] turned out to be 0.51 µM; with A549 it was 0.83 µM; in assay [2] it was 0.97 µM.

As to `COC(=O)Nc1nc2cc([S+]([O-])c3c(C)[nH]c4ccc(F)cc34)ccc2[nH]1` (stereo not drawn), the IC50 in assay [1] is 3.51 µM; in the assay on A549 it was 3.27 µM; in assay [2], more than 10 µM.

For `COC(=O)Nc1nc2cc([S+]([O-])c3c[nH]c4ccc(Br)cc34)ccc2[nH]1` (stereo not drawn), the IC50 is 5.19 µM in assay [1], more than 10 µM in the assay with A549 and more than 10 µM in assay [2].

On to `COC(=O)Nc1nc2cc(Sc3c[nH]c4ccc(C#N)cc34)ccc2[nH]1`, for which the IC50 was 0.12 µM in assay [1], 5.14 µM in the assay with A549 and 0.62 µM in assay [2].

On to `COC(=O)Nc1nc2cc([S+]([O-])c3c[nH]c4ccccc34)ccc2[nH]1` (stereo not drawn), for which the IC50 in assay [1] is 3.96 µM; in the assay with A549, 6.23 µM; in assay [2] it was 5.24 µM.

Take `COC(=O)Nc1nc2cc(S(=O)(=O)c3c[nH]c4ccccc34)ccc2[nH]1`: the figures for the IC50 (in assay [1]; in the assay on A549; in assay [2]) were 1.26 µM, 4.21 µM and 2.01 µM, respectively.

Turning to `COC(=O)Nc1nc2cc(C(=O)c3cccs3)ccc2[nH]1` [NOCODAZOLE], the IC50 in assay [1] was found to be 0.08 µM; with A549, 0.12 µM; in assay [2] it was 0.14 µM. Besides, the result on Tubulin (Homo sapiens) [3] and on Tubulin (Homo sapiens) [4] was Active.

Turning to `COC(=O)Nc1nc2cc(Sc3c(C)[nH]c4ccc(F)cc34)ccc2[nH]1`, the IC50 in assay [1] is 1.2 µM; with A549, 2.52 µM; in assay [2] it was 3.27 µM.

As to `COC(=O)Nc1nc2cc([Se]c3c(C)[nH]c4ccc(F)cc34)ccc2[nH]1`, the IC50 is 1.12 µM in assay [1], 1.15 µM in the assay on A549 and 1.69 µM in assay [2].

Consider `COC(=O)Nc1nc2cc([Se]c3c[nH]c4ccccc34)ccc2[nH]1`, for which the IC50 in assay [1] was determined as 0.098 µM; with A549 it was 0.15 µM; in assay [2], 0.13 µM; against Tubulin, 3.6 µM. Further, the inhibition result on Tubulin (Bos taurus) is “Dose-dependent effect”. Also, the outcome on Tubulin (Homo sapiens) [3] and on Tubulin (Homo sapiens) [4] was Active.

Regarding `COC(=O)Nc1nc2cc([S+]([O-])c3c(C)[nH]c4ccc(Cl)cc34)ccc2[nH]1` (stereo not drawn), the IC50 (in assay [1]; with A549; in assay [2]) was more than 10 µM in each case.

As for `COC(=O)Nc1nc2cc(Sc3c[nH]c4ccccc34)ccc2[nH]1`, the IC50 is 2.62 µM in assay [1], 0.39 µM with A549 and 0.88 µM in assay [2].

As to `COC(=O)Nc1nc2cc(S(=O)(=O)c3c(C)[nH]c4ccc(Cl)cc34)ccc2[nH]1`, the IC50 (in assay [1]; with A549; in assay [2]) was more than 10 µM throughout.

On to `COC(=O)Nc1nc2cc([S+]([O-])c3c(C)[nH]c4ccccc34)ccc2[nH]1` (stereo not drawn), for which the IC50 in assay [1] was found to be 9.93 µM; in the assay with A549, 7.98 µM; in assay [2] it was 9.85 µM.

For `COC(=O)Nc1nc2cc(S(=O)(=O)c3c(C)[nH]c4ccccc34)ccc2[nH]1`, the IC50 (in assay [1]; in the assay on A549; in assay [2]) was more than 10 µM throughout.

Turning to `COC(=O)Nc1nc2cc([Se]c3c(C)[nH]c4ccc(Cl)cc34)ccc2[nH]1`, the IC50 is more than 10 µM in assay [1], 2.98 µM in the assay on A549 and more than 10 µM in assay [2].

As for `COC(=O)Nc1nc2cc(S(=O)(=O)c3c(C)[nH]c4ccc(F)cc34)ccc2[nH]1`, the IC50 is 4.18 µM in assay [1], 9.08 µM in the assay on A549 and more than 10 µM in assay [2].

For `COC(=O)Nc1nc2cc(Sc3c(C)[nH]c4ccc(Cl)cc34)ccc2[nH]1`, the IC50 in assay [1] was determined as 3.38 µM; in the assay on A549, 7.33 µM; in assay [2], 4.13 µM.

With `COC(=O)Nc1nc2cc(Sc3c[nH]c4ccc(Br)cc34)ccc2[nH]1`, the IC50 in assay [1] worked out at 2.12 µM; with A549, 1.19 µM; in assay [2], 1.33 µM; against Tubulin it was 8.2 µM. Moreover, on Tubulin (Bos taurus), the inhibition result is “Dose-dependent effect”.

Take `COC(=O)Nc1nc2cc([Se]c3c(C)[nH]c4ccccc34)ccc2[nH]1`: the half-maximal inhibitory concentration (IC50) in assay [1] came out at 0.23 µM; with A549, 3.83 µM; in assay [2] it was 0.27 µM.

Regarding `COC(=O)Nc1nc2cc(S(=O)(=O)c3c[nH]c4ccc(C#N)cc34)ccc2[nH]1`, the IC50 (in assay [1]; in the assay on A549; in assay [2]) was more than 10 µM in each case.

As for `COC(=O)Nc1nc2cc([Se]c3c[nH]c4ccc(C#N)cc34)ccc2[nH]1`, the IC50 amounted to 1.11 µM in assay [1], 5.07 µM with A549 and 0.95 µM in assay [2].
